Measurements taken from ChEMBL document CHEMBL4376885 (J Med Chem, 2020).

Columns and labels:
[1] = tested on: Human immunodeficiency virus 1; assay: Antiviral activity against NNRTI-resistant HIV1 RES056 containing reverse transcriptase K103N+Y181C mutant infected in human MT4 cells assessed as protection against virus-induced cytopathic effect incubated for 5 days by MTT assay; assay type: functional, organism-based; settings: Human immunodeficiency virus 1, RES056, MT4, 120 h
[2] = tested on: Human immunodeficiency virus 1; assay: Antiviral activity against HIV1 3B infected in human MT4 cells assessed as protection against virus-induced cytopathic effect incubated for 5 days by MTT assay; assay type: functional, organism-based; settings: Human immunodeficiency virus 1, 3B, MT4, 120 h
[3] = tested on: Human immunodeficiency virus 1; assay: Antiviral activity against HIV1 containing reverse transcriptase Y188L mutant infected in human MT4 cells assessed as protection against virus-induced cytopathic effect incubated for 5 days by MTT assay; assay type: functional, organism-based; settings: Human immunodeficiency virus 1, MT4, 120 h
[4] = tested on: Human immunodeficiency virus 1; assay: Antiviral activity against HIV1 containing reverse transcriptase L100I mutant infected in human MT4 cells assessed as protection against virus-induced cytopathic effect incubated for 5 days by MTT assay; assay type: functional, organism-based; settings: Human immunodeficiency virus 1, MT4, 120 h
[5] = tested on: Human immunodeficiency virus 1; assay: Antiviral activity against HIV1 containing reverse transcriptase Y181C mutant infected in human MT4 cells assessed as protection against virus-induced cytopathic effect incubated for 5 days by MTT assay; assay type: functional, organism-based; settings: Human immunodeficiency virus 1, MT4, 120 h
[6] = tested on: Human immunodeficiency virus 1; assay: Antiviral activity against HIV1 containing reverse transcriptase E138K mutant infected in human MT4 cells assessed as protection against virus-induced cytopathic effect incubated for 5 days by MTT assay; assay type: functional, organism-based; settings: Human immunodeficiency virus 1, MT4, 120 h
[7] = tested on: Human immunodeficiency virus 1; assay: Antiviral activity against HIV1 containing reverse transcriptase F227L+V106A mutant infected in human MT4 cells assessed as protection against virus-induced cytopathic effect incubated for 5 days by MTT assay; assay type: functional, organism-based; settings: Human immunodeficiency virus 1, MT4, 120 h
[8] = tested on: Human immunodeficiency virus 1; assay: Antiviral activity against HIV1 containing reverse transcriptase K103N mutant infected in human MT4 cells assessed as protection against virus-induced cytopathic effect incubated for 5 days by MTT assay; assay type: functional, organism-based; settings: Human immunodeficiency virus 1, MT4, 120 h
Cytochrome P450 2D6 = Cytochrome P450 2D6 (Homo sapiens, UniProt P10635); assay: Inhibition of CYP2D6 in human liver microsomes using dextromethorphan substrate in presence of NADPH incubated for 10 mins; assay type: ADME
[9] = Tmax in Kunming mouse at 2 mg/kg, iv by LC-MS/MS analysis; assay type: ADME, organism-based; settings: in vivo
Outline: (§1)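 Single dose, intravenous at 2 mg/kg or oral at 10 mg/kg, in Wistar rats and Kunming mice.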

[10] = Toxicity in Kunming mouse assessed as induction of body weight changes at 2000 mg/kg, po administered as single dose measured during 7 days post dose; assay type: organism-based; settings: in vivo, 168 h
Outline: (§2)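 Kunming mice received a single oral 2000 mg/kg dose and were followed for 7 days alongside an untreated control group. Mortality, poisoning symptoms and behaviour were recorded, and relative body-weight change was tracked.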

[11] = Toxicity in Kunming mouse assessed as induction of abnormal behaviors at 2000 mg/kg, po administered as single dose measured during 7 days post dose; assay type: organism-based; settings: in vivo, 168 h; outline: as §2
[12] = Tmax in Wistar rat at 10 mg/kg, po by LC-MS/MS analysis; assay type: ADME, organism-based; settings: in vivo; outline: as §1
[13] = Tmax in Wistar rat at 2 mg/kg, iv by LC-MS/MS analysis; assay type: ADME, organism-based; settings: in vivo; outline: as §1
[14] = Tmax in Kunming mouse at 10 mg/kg, po by LC-MS/MS analysis; assay type: ADME, organism-based; settings: in vivo; outline: as §1
[15] = Toxicity in Kunming mouse assessed as induction of poisoning symptoms at 2000 mg/kg, po administered as single dose measured during 7 days post dose; assay type: organism-based; settings: in vivo, 168 h; outline: as §2
[16] = Toxicity in Kunming mouse assessed as induction of mortality at 2000 mg/kg, po administered as single dose measured during 7 days post dose; assay type: organism-based; settings: in vivo, 168 h; outline: as §2

Sequence of Cytochrome P450 2D6 (P10635 whole entry): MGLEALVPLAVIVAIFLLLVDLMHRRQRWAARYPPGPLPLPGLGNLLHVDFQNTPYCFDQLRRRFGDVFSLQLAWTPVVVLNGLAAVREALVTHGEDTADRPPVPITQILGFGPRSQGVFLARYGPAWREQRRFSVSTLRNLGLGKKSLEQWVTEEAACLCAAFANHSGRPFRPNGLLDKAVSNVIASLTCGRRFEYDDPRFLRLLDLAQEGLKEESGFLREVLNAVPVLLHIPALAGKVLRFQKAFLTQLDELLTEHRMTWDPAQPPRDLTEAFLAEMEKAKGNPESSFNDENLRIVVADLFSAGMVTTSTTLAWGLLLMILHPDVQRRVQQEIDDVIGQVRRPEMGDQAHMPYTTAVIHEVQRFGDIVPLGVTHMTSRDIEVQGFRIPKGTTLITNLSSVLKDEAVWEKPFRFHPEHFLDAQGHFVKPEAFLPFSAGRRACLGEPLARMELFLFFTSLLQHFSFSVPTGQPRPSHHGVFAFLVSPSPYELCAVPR

Cc1cc(C#N)cc(C)c1Oc1nc(Nc2ccc(C#N)c(F)c2)nc2ccsc12
EC50 [1]: 50.1 nM
EC50 [2]: 6.74 nM

Cc1cc(C#N)cc(C)c1Oc1nc(Nc2ccc(C#N)c(F)c2)nc2sccc12
EC50 [1]: 119 nM
EC50 [2]: 10.1 nM

Cc1cc(C#N)cc(C)c1Oc1nc(Nc2ccc(C#N)c(F)c2F)nc2ccsc12
EC50 [2]: 226 nM

Cc1cc(C#N)cc(C)c1Oc1nc(Nc2ccc(C#N)c(F)c2F)nc2sccc12
EC50 [2]: 40.3 nM

Cc1cc(C#N)cc(C)c1Oc1ccnc(Nc2ccc(C#N)c(F)c2)n1
EC50 [1]: 388 nM
EC50 [2]: 6.33 nM

Cc1cc(C#N)cc(C)c1Oc1nc(Nc2ccc(C#N)c(C(F)(F)F)c2)nc2ccsc12
EC50 [2]: 29.2 nM

Cc1cc(/C=C/C#N)cc(C)c1Oc1nc(Nc2ccc(C#N)cc2F)nc2ccsc12
EC50 [1]: 561 nM
EC50 [2]: 6.34 nM

Cc1cc(C#N)cc(C)c1Oc1nc(Nc2ccc(C#N)c(F)c2)nc2c1CCCC2
EC50 [1]: 180 nM
EC50 [2]: 11.3 nM

Cc1cc(C#N)cc(C)c1Oc1nc(Nc2ccc(C#N)cc2F)nc2ccsc12
EC50 [2]: 30.4 nM

Cc1cc(C#N)cc(C)c1Oc1nc(Nc2ccc(C#N)c(F)c2)nc2cc[nH]c12
EC50 [1]: 29.4 nM
EC50 [2]: 2.89 nM

Cc1cc(/C=C/C#N)cc(C)c1Oc1nc(Nc2ccc(C#N)c(C(F)(F)F)c2)nc2sccc12
EC50 [1]: 140 nM
EC50 [2]: 35.3 nM

Cc1cc(C#N)cc(C)c1Oc1nc(Nc2ccc(C#N)c(F)c2)nc2c1CSC2
EC50 [1]: 611 nM
EC50 [2]: 20.7 nM

Cc1cc(C#N)cc(C)c1Oc1nc(Nc2ccc(C#N)cc2C(F)(F)F)nc2sccc12
EC50 [2]: 1280 nM

Cc1cc(/C=C/C#N)cc(C)c1Oc1nc(Nc2ccc(C#N)c(F)c2F)nc2sccc12
EC50 [1]: 2350 nM
EC50 [2]: 18.6 nM

Cc1cc(/C=C/C#N)cc(C)c1Oc1nc(Nc2ccc(C#N)cc2C(F)(F)F)nc2ccsc12
EC50 [1]: 48.4 nM
EC50 [2]: 24.5 nM

Cc1cc(C#N)cc(C)c1Oc1nc(Nc2ccc(C#N)c(F)c2)nc2c1COC2
EC50 [1]: 274 nM
EC50 [2]: 2.99 nM

Cc1cc(/C=C/C#N)cc(C)c1Oc1nc(Nc2ccc(C#N)c(F)c2F)nc2ccsc12
EC50 [1]: 1090 nM
EC50 [2]: 8.92 nM

Cc1cc(C#N)cc(C)c1Oc1nc(Nc2ccc(C#N)c(F)c2)nc2ncsc12
EC50 [1]: 131 nM
EC50 [2]: 3 nM

Cc1cc(/C=C/C#N)cc(C)c1Oc1nc(Nc2ccc(C#N)cc2F)nc2sccc12
EC50 [1]: 473 nM
EC50 [2]: 7.13 nM

Cc1cc(/C=C/C#N)cc(C)c1Oc1nc(Nc2ccc(C#N)cc2C(F)(F)F)nc2sccc12
EC50 [2]: 166 nM

Cc1cc(C#N)cc(C)c1Oc1cc(Cl)nc(Nc2ccc(C#N)c(F)c2)n1
EC50 [1]: 898 nM
EC50 [2]: 48.9 nM

Cc1cc(C#N)cc(C)c1Oc1nc(Nc2ccc(C#N)c(F)c2)nc2c1SCC2
EC50 [1]: 107 nM
EC50 [2]: 6.31 nM

Cc1cc(C#N)cc(C)c1Oc1nc(Nc2ccc(C#N)c(F)c2)nc2cccc(F)c12
EC50 [1]: 182 nM
EC50 [2]: 12.3 nM

Cc1cc(C#N)cc(C)c1Oc1nc(Nc2ccc(C#N)c(F)c2)nc2ccccc12
EC50 [1]: 148 nM
EC50 [2]: 8.07 nM

Cc1cc(/C=C/C#N)cc(C)c1Oc1nc(Nc2ccc(C#N)c(F)c2)nc2sccc12
EC50 [3]: 35.7 nM
EC50 [4]: 5.55 nM
EC50 [5]: 26.3 nM
EC50 [1]: 33.4 nM
EC50 [2]: 7.64 nM
EC50 [6]: 29.7 nM
EC50 [7]: 32.8 nM
EC50 [8]: 7.36 nM

Cc1cc(C#N)cc(C)c1Oc1nc(Nc2ccc(C#N)c(F)c2)nc2c1CCC2
EC50 [1]: 951 nM
EC50 [2]: 37.7 nM

Cc1cc(C#N)cc(C)c1Oc1nc(Nc2ccc(C#N)cc2)nc(N)c1Br [ETRAVIRINE]
EC50 [1]: 32.2 to 37.9 nM
EC50 [2]: 2.55 to 3.13 nM

Cc1cc(/C=C/C#N)cc(C)c1Oc1nc(Nc2ccc(C#N)c(C(F)(F)F)c2)nc2ccsc12
EC50 [2]: 146 nM

O=C1Nc2ccc(Cl)cc2[C@@](C#CC2CC2)(C(F)(F)F)O1 [EFAVIRENZ]
EC50 [1]: 186 to 260 nM
EC50 [2]: 2.31 to 2.49 nM

Cc1cc(C#N)cc(C)c1Oc1nc(Nc2ccc(C#N)c(F)c2)nc2scnc12
EC50 [1]: 162 nM
EC50 [2]: 3.72 nM

Cc1cc(/C=C/C#N)cc(C)c1Oc1nc(Nc2ccc(C#N)c(F)c2)nc2ccsc12
IC50 (Cytochrome P450 2D6): > 50 µM
EC50 [3]: 8.15 nM
EC50 [4]: < 3.62 nM
Tmax [9]: 1.98 min
Activity [10]: Non-Toxic
EC50 [5]: 8.49 nM
Activity [11]: Non-Toxic
EC50 [1]: 21.5 nM
Tmax [12]: 30 min
Tmax [13]: 1.98 min
Tmax [14]: 1 h
EC50 [2]: 8.6 nM
EC50 [6]: 9.4 nM
Activity [15]: Non-Toxic
Activity [16]: Non-Toxic
EC50 [7]: 9.28 nM
EC50 [8]: < 3.62 nM

Cc1cc(C#N)cc(C)c1Oc1nc(Nc2ccc(C#N)cc2C(F)(F)F)nc2ccsc12
EC50 [2]: 896 nM

Cc1cc(C#N)cc(C)c1Oc1nc(Nc2ccc(C#N)cc2F)nc2sccc12
EC50 [2]: 24 nM

Cc1cc(C#N)cc(C)c1Oc1nc(Nc2ccc(C#N)c(C(F)(F)F)c2)nc2sccc12
EC50 [2]: 44.9 nM
